# Results published in ChEMBL document CHEMBL1155549, “Sialic acid-mimic peptides as hemagglutinin inhibitors for anti-influenza therapy” (J Med Chem, 2010).
# pIC50, pKd: −log10 of the molar value. Active and inactive are the calls of the source. No cut-off for these calls is given here. Where a SMILES comes first, the peptide text is derived from it. The star is where a group is joined. Biotin = O=C1N[C@H]2[C@H](CS[C@H]2CCCCC(=O)*)N1; Stearoyl = CCCCCCCCCCCCCCCCCC(=O)*
# Experiments:
# Influenza A virus = experiment: Antiviral activity against Influenza A virus (A/Puerto Rico/8/34(H1N1)) infected in MDCK cells after 48 hrs by plaque assay; type: functional, organism-based; settings: A/Puerto Rico/8/1934(H1N1)
# Outline: (§1)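 N-stearoyl peptides were serially diluted in PBS from a 2 mM stock and mixed with 50-200 pfu virus for 30 min at room temperature. The mixture was put on MDCK monolayers for 30 min at 37 °C under 5% CO2, then washed off. After 2 days, plaques were stained with crystal violet and counted. Inhibition was 100(1 - N/N0), n = 3, plotted against concentration.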
# H3N2 subtype = experiment: Antiviral activity against Influenza A virus (A/Aichi/2/1968(H3N2)) infected in MDCK cells after 48 hrs by plaque assay; type: functional, organism-based; outline: as §1
# [1] = biological target: Hemagglutinin (Influenza A virus (A/Puerto Rico/8/1934(H1N1)), UniProt P03452); experiment: Binding affinity to Influenza A virus (A/Puerto Rico/8/34(H1N1)) hemagglutininin by phage ELISA
# Outline: (§2)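 Wells coated with target (HA, WGA or anti-GM3 antibody) were blocked with 1% BSA/TBS. Phage in TBS was added for 2 h, washed with TBST and reblocked with 5% BSA/TBS. Detection used anti-fd antibody then peroxidase anti-rabbit IgG, 1 h each, with o-phenylenediamine read as ΔA at 492 nm, in triplicate. Phage concentration came from A260. Kd was from a linear plot of ΔA against phage concentration.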
# [2] = system: Influenza A virus (A/Wyoming/03/2003(H3N2)); experiment: Binding affinity to Influenza A virus (A/Wyoming/03/2003 (H3N2)) hemagglutininin by avidin-biotin peroxidase complex method
# Outline: (§3)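 HA was coated at 70 μg/mL overnight at 4 °C and blocked with 1% BSA/PBS. C-terminally biotinylated peptides (5-400 μM) were added for 2 h. After PBS washes, peroxidase-streptavidin was added for 1 h, and o-phenylenediamine colour was read as ΔA at 492 nm, in triplicate. Kd came from a Scatchard plot over 20-200 μM peptide.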
# [3] = system: Influenza A virus (A/New Caledonia/20/1999(H1N1)); experiment: Binding affinity to Influenza A virus (A/New Caledonia/20/1999 (H1N1)) hemagglutininin by avidin-biotin peroxidase complex method; outline: as §3
# [4] = Binding affinity to Influenza A virus (A/Wuhan/359/1995 (H3N2)) hemagglutininin by phage ELISA; outline: as §2
# [5] = Binding affinity to wheat germ agglutinin by phage ELISA; design: species or system Triticum aestivum; outline: as §2
# Hemagglutinin (Influenza A virus (A/Puerto Rico/8/1934(H1N1)), UniProt P03452), sequence (P03452 18-342 limits assumed): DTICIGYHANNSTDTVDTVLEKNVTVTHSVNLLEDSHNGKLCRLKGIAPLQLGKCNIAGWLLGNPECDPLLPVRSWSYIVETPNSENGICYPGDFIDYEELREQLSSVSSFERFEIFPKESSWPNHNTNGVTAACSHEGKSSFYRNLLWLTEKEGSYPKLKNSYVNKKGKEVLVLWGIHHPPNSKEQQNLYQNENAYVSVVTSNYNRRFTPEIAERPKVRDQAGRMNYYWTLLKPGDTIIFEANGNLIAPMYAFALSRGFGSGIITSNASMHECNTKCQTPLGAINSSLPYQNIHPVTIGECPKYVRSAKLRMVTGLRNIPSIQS
# Hemagglutinin (Influenza A virus (A/Puerto Rico/8/1934(H1N1)), UniProt P03452), sequence (P03452 344-565 limits assumed): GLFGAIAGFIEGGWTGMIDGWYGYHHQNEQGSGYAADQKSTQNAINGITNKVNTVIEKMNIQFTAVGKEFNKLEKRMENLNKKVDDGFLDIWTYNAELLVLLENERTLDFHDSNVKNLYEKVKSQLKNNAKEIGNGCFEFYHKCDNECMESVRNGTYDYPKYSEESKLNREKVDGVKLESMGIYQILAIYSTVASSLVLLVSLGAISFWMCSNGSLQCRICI
compound,measurement,setting,value
CCCCCCCCCCCCCCCCCC(=O)N[C@@H](C)C(=O)N[C@@H](CCCNC(=N)N)C(=O)N[C@@H](CC(C)C)C(=O)N1CCC[C@H]1C(=O)N[C@@H](CCCNC(=N)N)C(=O)N[C@H](C(=O)N[C@@H](CC(C)C)C(=O)N[C@H](C(=O)N[C@@H](Cc1cnc[nH]1)C(=O)N1CCC[C@H]1C(=O)N[C@@H](CCCCN)C(=O)N[C@@H](Cc1cnc[nH]1)C(=O)N[C@@H](C)C(=O)N[C@@H](CCC(N)=O)C(=O)N[C@@H](C)C(N)=O)C(C)C)[C@@H](C)O (Stearoyl-ARLPRTLVHPKHAQA-NH2),pIC50,Influenza A virus,4.87
same,pIC50,H3N2 subtype,5.12
CCCCCCCCCCCCCCCCCC(=O)N[C@H](C(=O)N[C@@H](Cc1cnc[nH]1)C(=O)N1CCC[C@H]1C(=O)N[C@@H](CCCCN)C(=O)N1CCC[C@H]1C(=O)N[C@@H](C)C(=O)N[C@@H](CCC(N)=O)C(=O)N1CCC[C@H]1C(N)=O)C(C)C (Stearoyl-VHPKPAQP-NH2),pIC50,Influenza A virus,5.00
same,pIC50,H3N2 subtype,4.23
H-IDIAFSSLALADISR-OH [IDIAFSSLALADISR] [listing 1 of 2 here],pKd,[1],7.72
CCCCCCCCCCCCCCCCCC(=O)N[C@@H](CCCNC(=N)N)C(=O)N[C@H](C(=O)N[C@@H](CCSC)C(=O)N[C@H](C(=O)N[C@@H](Cc1cnc[nH]1)C(=O)N1CCC[C@H]1C(=O)N[C@@H](CCCCN)C(N)=O)C(C)C)[C@@H](C)O (Stearoyl-RTMVHPK-NH2),pIC50,Influenza A virus,< 4.00
same,pIC50,H3N2 subtype,4.96
CCCCCCCCCCCCCCCCCC(=O)N[C@@H](C)C(=O)N[C@@H](CCCNC(=N)N)C(=O)N[C@@H](CC(C)C)C(=O)N1CCC[C@H]1C(=O)N[C@@H](CCCNC(=N)N)C(=O)N[C@H](C(=O)N[C@@H](CCSC)C(=O)N[C@H](C(=O)N[C@@H](Cc1cnc[nH]1)C(=O)N1CCC[C@H]1C(=O)N[C@@H](CCCCN)C(=O)N[C@H](C(=O)N[C@@H](C)C(=O)N[C@@H](Cc1cnc[nH]1)C(=O)N[C@@H](CCC(N)=O)C(N)=O)[C@@H](C)O)C(C)C)[C@@H](C)O (Stearoyl-ARLPRTMVHPKTAHQ-NH2),pIC50,Influenza A virus,4.89
same,pIC50,H3N2 subtype,5.10
CSCC[C@H](NC(=O)[C@@H](NC(=O)[C@H](CCCNC(=N)N)NC(=O)[C@@H]1CCCN1C(=O)[C@H](CC(C)C)NC(=O)[C@H](C)NC(=O)[C@H](C)N)[C@H](C)O)C(=O)N[C@H](C(=O)N[C@@H](Cc1cnc[nH]1)C(=O)N1CCC[C@H]1C(=O)N[C@@H](CCCCN)C(=O)N1CCC[C@H]1C(=O)N[C@@H](C)C(=O)N[C@@H](CCC(N)=O)C(=O)N1CCC[C@H]1C(=O)N[C@@H](CCCCNC(=O)CCCC[C@@H]1SC[C@@H]2NC(=O)N[C@@H]21)C(N)=O)C(C)C,Activity,[2],inactive
same,Activity,[3],inactive
H-EPYGFIAFSRAAHSP-OH,pKd,[4],7.70
same,pKd,[5],7.52
same,pKd,[1],7.52
CSCC[C@H](NC(=O)[C@@H](NC(=O)[C@@H]1CCCN1C(=O)[C@H](CO)NC(=O)[C@H](CC(C)C)NC(=O)[C@H](CCCN=C(N)N)NC(=O)[C@H](C)N)[C@@H](C)O)C(=O)N[C@H](C(=O)N[C@@H](Cc1cnc[nH]1)C(=O)N1CCC[C@H]1C(=O)N[C@@H](CC(N)=O)C(=O)NCC(=O)N[C@@H](C)C(=O)N[C@@H](CCC(N)=O)C(=O)N1CCC[C@H]1C(=O)O)C(C)C,pKd,[4],8.07
same,pKd,[5],7.80
same,pKd,[1],8.11
CCCCCCCCCCCCCCCCCC(=O)N[C@@H](C)C(=O)N[C@@H](CCCNC(=N)N)C(=O)N[C@@H](CC(C)C)C(=O)N[C@@H](CO)C(=O)N1CCC[C@H]1C(=O)N[C@H](C(=O)N[C@@H](CCSC)C(=O)N[C@H](C(=O)N[C@@H](Cc1cnc[nH]1)C(=O)N1CCC[C@H]1C(=O)N[C@@H](CC(N)=O)C(=O)NCC(=O)N[C@@H](C)C(=O)N[C@@H](CCC(N)=O)C(=O)N1CCC[C@H]1C(N)=O)C(C)C)[C@@H](C)O (Stearoyl-ARLSPTMVHPNGAQP-NH2),pIC50,Influenza A virus,< 3.00
H-IDIAFSSLALADISR-OH [IDIAFSSLALADISR] [listing 2 of 2 here],pKd,[4],7.89
same,pKd,[5],7.52
CCCCCCCCCCCCCCCCCC(=O)N[C@H](C(=O)N[C@@H](CCCNC(=N)N)C(=O)N[C@@H](CC(C)C)C(=O)N1CCC[C@H]1C(=O)N[C@@H](CCCNC(=N)N)C(=O)N[C@H](C(=O)N[C@@H](CCSC)C(=O)N[C@@H](CC(C)C)C(=O)N[C@@H](Cc1cnc[nH]1)C(=O)N[C@@H](Cc1cnc[nH]1)C(=O)N[C@@H](CCCCN)C(=O)N1CCC[C@H]1C(=O)N[C@@H](C)C(=O)N[C@@H](CCC(N)=O)C(=O)N[C@@H](C)C(N)=O)[C@@H](C)O)[C@@H](C)O (Stearoyl-TRLPRTMLHHKPAQA-NH2),pIC50,Influenza A virus,5.29
same,pIC50,H3N2 subtype,5.00
CCCCCCCCCCCCCCCCCC(=O)N[C@H](C(=O)N[C@@H](CCSC)C(=O)N[C@H](C(=O)N[C@@H](CCCNC(=N)N)C(=O)N1CCC[C@H]1C(=O)N[C@@H](CC(C)C)C(=O)N[C@@H](CCCNC(=N)N)C(=O)N[C@@H](C)C(N)=O)[C@@H](C)O)C(C)C (Stearoyl-VMTRPLRA-NH2),pIC50,Influenza A virus,< 4.00
same,pIC50,H3N2 subtype,< 4.00
CCCCCCCCCCCCCCCCCC(=O)N[C@@H](C)C(=O)N[C@@H](CCCNC(=N)N)C(=O)N[C@@H](CC(C)C)C(=O)N1CCC[C@H]1C(=O)N[C@@H](CCCNC(=N)N)C(=O)N[C@@H](CC(N)=O)C(=O)N[C@@H](CCSC)C(=O)N[C@H](C(=O)N[C@@H](Cc1cnc[nH]1)C(=O)N[C@@H](Cc1cnc[nH]1)C(=O)N[C@@H](CCCCN)C(=O)N[C@H](C(=O)N[C@@H](C)C(=O)N[C@@H](CCC(N)=O)C(=O)N1CCC[C@H]1C(N)=O)[C@@H](C)O)C(C)C (Stearoyl-ARLPRNMVHHKTAQP-NH2),pIC50,Influenza A virus,4.82
same,pIC50,H3N2 subtype,5.21
CC(C)C[C@H](NC(=O)[C@H](CCCNC(=N)N)NC(=O)[C@H](C)N)C(=O)N1CCC[C@H]1C(=O)N[C@@H](CCCNC(=N)N)C(=O)N[C@H](C(=O)N[C@@H](C)C(=O)N[C@H](C(=O)N[C@@H](Cc1cnc[nH]1)C(=O)N1CCC[C@H]1C(=O)N[C@@H](CCCCN)C(=O)N1CCC[C@H]1C(=O)N[C@@H](C)C(=O)N[C@@H](CCC(N)=O)C(=O)N1CCC[C@H]1C(=O)N[C@@H](CCCCNC(=O)CCCC[C@@H]1SC[C@@H]2NC(=O)N[C@@H]21)C(N)=O)C(C)C)[C@@H](C)O (H-ARLPRTAVHPKPAQPK(Biotin)-NH2),Activity,[2],inactive
same,Activity,[3],inactive
CCCCCCCCCCCCCCCCCC(=O)N[C@@H](C)C(=O)N[C@@H](CCCNC(=N)N)C(=O)N[C@@H](CC(C)C)C(=O)N1CCC[C@H]1C(=O)N[C@@H](CCCNC(=N)N)C(=O)N[C@H](C(=O)N[C@@H](CCSC)C(=O)N[C@H](C(=O)N[C@@H](Cc1cnc[nH]1)C(=O)N[C@@H](CO)C(=O)N[C@@H](CCCCN)C(=O)N1CCC[C@H]1C(=O)N[C@@H](C)C(=O)N[C@@H](CCC(N)=O)C(=O)N1CCC[C@H]1C(=O)O)C(C)C)[C@@H](C)O (Stearoyl-ARLPRTMVHSKPAQP-OH),pIC50,Influenza A virus,4.39
same,pIC50,H3N2 subtype,5.17
CCCCCCCCCCCCCCCCCC(=O)N[C@@H](C)C(=O)N[C@@H](CCCNC(=N)N)C(=O)N[C@@H](CC(C)C)C(=O)N1CCC[C@H]1C(=O)N[C@@H](CCCNC(=N)N)C(=O)N[C@H](C(=O)N[C@@H](CCSC)C(=O)N[C@H](C(=O)N[C@@H](Cc1cnc[nH]1)C(=O)N1CCC[C@H]1C(=O)N[C@@H](CCCCN)C(=O)N1CCC[C@H]1C(=O)N[C@@H](C)C(=O)N[C@@H](CCC(N)=O)C(=O)N1CCC[C@H]1C(N)=O)C(C)C)[C@@H](C)O (Stearoyl-ARLPRTMVHPKPAQP-NH2),pIC50,Influenza A virus,4.82
same,pIC50,H3N2 subtype,4.96
H-GRPPDSVFRSRGWLS-OH,pKd,[4],8.05
same,pKd,[5],7.70
same,pKd,[1],7.96
H-GRVPVFGLSPLFKVE-OH,pKd,[4],7.80
same,pKd,[5],7.72
same,pKd,[1],8.11
CCCCCCCCCCCCCCCCCC(=O)N[C@@H](C)C(=O)N[C@@H](CCCNC(=N)N)C(=O)N[C@@H](CC(C)C)C(=O)N1CCC[C@H]1C(=O)N[C@@H](CCCNC(=N)N)C(=O)N[C@H](C(=O)N[C@@H](CCSC)C(=O)N[C@H](C(N)=O)C(C)C)[C@@H](C)O (Stearoyl-ARLPRTMV-NH2),pIC50,Influenza A virus,5.38
same,pIC50,H3N2 subtype,5.52
CCCCCCCCCCCCCCCCCC(=O)N[C@@H](C)C(=O)N[C@@H](CCCNC(=N)N)C(=O)N[C@@H](CC(C)C)C(=O)N1CCC[C@H]1C(=O)N[C@@H](CCCNC(=N)N)C(=O)N[C@@H](CO)C(=O)N[C@@H](CCSC)C(=O)N[C@H](C(=O)N[C@@H](Cc1cnc[nH]1)C(=O)N[C@@H](Cc1cnc[nH]1)C(=O)N[C@@H](CCCCN)C(=O)N1CCC[C@H]1C(=O)N[C@@H](C)C(=O)N[C@@H](CCC(N)=O)C(=O)N1CCC[C@H]1C(N)=O)C(C)C (Stearoyl-ARLPRSMVHHKPAQP-NH2),pIC50,Influenza A virus,4.66
same,pIC50,H3N2 subtype,5.05
CCCCCCCCCCCCCCCCCC(=O)N[C@@H](C)C(=O)N[C@@H](CCCNC(=N)N)C(=O)N[C@@H](CC(C)C)C(=O)N1CCC[C@H]1C(=O)N[C@@H](CCCNC(=N)N)C(N)=O (Stearoyl-ARLPR-NH2),pIC50,Influenza A virus,5.80
same,pIC50,H3N2 subtype,5.72
